Key:
[1] = molecular target: c-Myc–Max(S)/DNA complex (Homo sapiens, UniProt P01106); assay: EMSA, disruption of c-Myc–Max; assay type: biochemical; conditions: 100 µM compound, n = 1
Summary of the method: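 His6-tagged proteins were expressed in E. coli BL21DE3(pLysS) with IPTG induction and purified on Ni-NTA under 8 M urea. The tag was removed with TEV protease, giving >95% purity. Each protein at 30 nM was mixed with 30 nM HEX-labelled double-stranded oligonucleotide carrying a c-Myc binding site. Complexes were resolved by gel shift.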

[2] = molecular target: c-Myc–Max(S) heterodimer (Homo sapiens, UniProt P01106); assay: SPR, c-Myc–Max; assay type: binding
[3] = system: HL60 promyelocytic leukemia cells; assay: Cell cycle analysis, propidium iodide; assay type: cell-based, human; conditions: HL60, 24 h
[4] = system: H460 large cell lung cancer cells; assay: Neutral lipid quantification, BODIPY-459/503; assay type: cell-based; conditions: H460, 48 h
Summary of the method: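 Sub-confluent H460 cells were treated with test compound for 48 h, then washed, trypsinised and resuspended in PBS. […] was added in PBS at 50 µg/ml, and cells were stained for 30 min at ambient temperature. After three PBS washes, cells were analysed by flow cytometry. Mean fluorescence was expressed as a ratio to untreated controls stained in parallel, from biological triplicates.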

[5] = system: c-Myc-dependent reporter (wt-Myc) in HeLa cells; assay: Luciferase reporter, c-Myc binding sites; assay type: cell-based; conditions: 6 h
[6] = system: NF-κB reporter in HeLa cells; assay: Luciferase reporter, NF-κB binding sites; assay type: cell-based; conditions: 6 h
[7] = molecular target: c-Myc–Max heterodimers in HL60 cells (Homo sapiens, UniProt P01106); assay: c-Myc–Max co-immunoprecipitation; assay type: cell-based; conditions: HL60, 6 h
Summary of the method: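 About 5 × 10^6 HL60 cells were exposed to test compound or DMSO vehicle for 6 h. Cells were pelleted at 500 × g, washed in ice-cold PBS and lysed in IP buffer, keeping an input aliquot. Max was immunoprecipitated, and precipitates were washed three times. They were run on 10% SDS-PAGE and immunoblotted with anti-Myc monoclonal 9E10 (1:1000).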

[8] = Solubility; assay type: physicochemical
[9] = system: U266; conditions: read-out: Growth inhibition IC50, U266; U266 myeloma, expresses L-Myc; cited from earlier work
[10] = metabolism of the nitro group; cited from earlier work
[11] = molecular target: Max(L) (Homo sapiens, UniProt P61244 1-160); assay: SPR
[12] = molecular target: c-Myc bHLH-ZIP domain;Max(S) (Homo sapiens;Homo sapiens, UniProt P01106-1;P61244-2 353-437;1-151, |); assay: SPR

c-Myc–Max heterodimers in HL60 cells, sequence (P01106 whole entry, one chain of several): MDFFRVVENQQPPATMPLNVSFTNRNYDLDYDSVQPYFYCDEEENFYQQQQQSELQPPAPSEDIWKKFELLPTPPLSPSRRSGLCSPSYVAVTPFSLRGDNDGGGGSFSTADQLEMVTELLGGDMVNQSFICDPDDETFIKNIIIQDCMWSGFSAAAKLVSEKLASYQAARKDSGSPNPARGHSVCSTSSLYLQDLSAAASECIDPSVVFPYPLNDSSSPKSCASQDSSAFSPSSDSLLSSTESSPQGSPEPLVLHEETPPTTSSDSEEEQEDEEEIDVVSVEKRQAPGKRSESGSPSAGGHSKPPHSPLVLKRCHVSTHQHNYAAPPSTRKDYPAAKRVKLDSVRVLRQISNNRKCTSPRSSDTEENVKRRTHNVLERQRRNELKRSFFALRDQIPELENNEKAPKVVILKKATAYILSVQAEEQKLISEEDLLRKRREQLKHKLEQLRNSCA

In the case of `CC(C)COc1cc(C(=O)O)ccc1NC(=O)c1ccc([N+](=O)[O-])c(OCC(C)C)c1` [4aa, 3-Isobutoxy-4-(3-isobutoxy-4-nitrobenzamido)benzoic acid], the “EMSA screening, disruption of c-Myc–Max(S)/DNA binding” value (from here on “EMSA screening, disruption”) [1] is reported as “potent activity”.

In the case of `CC(C)COc1cc(C(=O)O)ccc1NC(=O)c1ccc([N+](=O)[O-])c(OCc2ccccc2)c1` [4ca, 3-Isobutoxy-4-(3-benzyloxy-4-nitrobenzamido)benzoic acid], the “EMSA screening, disruption” value [1] is reported as “complete disruption”.

For `CC(C)COc1cc(C(=O)O)ccc1NC(=O)c1ccc([N+](=O)[O-])c(OCc2cccc3ccccc23)c1` [4da, 3-Isobutoxy-4-(3-(naphthalen-1-ylmethoxy)-4-nitrobenzamido)benzoic acid], the “EMSA screening, disruption” value [1] was “potent activity”, the Kd [2] was ~10 µM and the “Kd by SPR, pre-formed heterodimers” value ([2]; c-Myc–Max(S) heterodimers pre-formed before addition of compound (Figure 4E)) was “somewhat higher Kd”. The Cell cycle arrest [3] was “promoted a G0/G1 arrest”, the Neutral lipid accumulation [4] was “increase in neutral lipid stores” and the “Luciferase activity, wt-c-Myc vector” value [5] was “dose-dependent inhibition of luciferase”. The “Luciferase activity, NF-kB vector” value [6] was “no inhibition of luciferase was observed” and the “c-Myc–Max association by co-IP” value [7] was “remain largely intact”.

For `COC(=O)c1ccc(NC(=O)c2ccc([N+](=O)[O-])c(OC(C)C)c2)c(OCC(C)C)c1` [14ba, Methyl 3-isobutoxy-4-(3-isopropoxy-4-nitrobenzamido)benzoate], the “EMSA screening, disruption” value [1] was “modest inhibitory activities” and the Solubility [8] was “poor solubilities”.

In the case of `CCc1ccc(/C=C2\SC(=S)NC2=O)cc1` [10058-F4, reference compound], the Cell cycle arrest [3] is listed as “promoted a G0/G1 arrest”, the “c-Myc–Max association by co-IP” value [7] is listed as “abrogated c-Myc’s association with Max” and the IC50 [9] is listed as ~100 µM.

For `O=[N+]([O-])c1ccc(Nc2ccccc2-c2ccccc2)c2nonc12` [compound 2, reference compound], the Neutral lipid accumulation [4] was “increase in neutral lipid stores”, the “Luciferase activity, wt-c-Myc vector” value [5] was “dose-dependent inhibition of luciferase” and the “Luciferase activity, NF-kB vector” value [6] was “no inhibition of luciferase was observed”. For the same molecule, the Half-life [10] was “short half-life”.

With `CC(C)COc1cc(C(=O)O)ccc1NC(=O)c1ccc([N+](=O)[O-])c(OCC(C)C)n1` [compound 15, 3-Isobutoxy-4-(6-isobutoxy-5-nitropicolinamido)benzoic acid] the “EMSA screening, disruption” value [1] was “complete disruption”.

For `CC(C)COc1nc(C(=O)O)ccc1NC(=O)c1ccc([N+](=O)[O-])c(OCC(C)C)n1` [compound 16, 6-Isobutoxy-5-(6-isobutoxy-5-nitropicolinamido)picolinic acid], the “EMSA screening, disruption” value [1] was “complete disruption”.

For `CCOC(=O)C(=O)Nc1ccc(C(=O)Nc2ccc(C(=O)O)cc2OCC(C)C)cc1OCC(C)C` [compound 21, 4-(4-(2-Ethoxy-2-oxoacetamido)-3-isobutoxybenzamido)-3-isobutoxybenzoic acid], the “EMSA screening, disruption” value [1] was “complete disruption”.

In the case of “Methyl 3-benzyloxy-4-(3-isobutoxy-4-nitrobenzamido)benzoate [14ca]”, the “EMSA screening, disruption” value [1] is reported as “modest inhibitory activities”.

B1: E-box SPR oligonucleotide (dsDNA)
DNA 1: TGAAGCAGACCACGTGGTCGTCTTCA
DNA 2: TGAAGACGACCACGTGGTCTGCTTCA
B1: binds [11]; binds [12].

— PMC4955407 (Journal of medicinal chemistry, 2015)
